For assay [1], the system named is VEGF or basic fibroblast growth factor (bFGF). As to conditions: cited from earlier work.
Assay [2] concerns VEGFR-2-Fc. Particulars: cited from earlier work.
Assay [3] has as its target VEGFR-3 (Homo sapiens) (UniProt P35916). As to conditions: cited from earlier work.
For assay [4], the target named is T1, recombinant mouse VEGFR-3-Fc (mouse, UniProt P35917 25-775).
T1 sequence (looked up): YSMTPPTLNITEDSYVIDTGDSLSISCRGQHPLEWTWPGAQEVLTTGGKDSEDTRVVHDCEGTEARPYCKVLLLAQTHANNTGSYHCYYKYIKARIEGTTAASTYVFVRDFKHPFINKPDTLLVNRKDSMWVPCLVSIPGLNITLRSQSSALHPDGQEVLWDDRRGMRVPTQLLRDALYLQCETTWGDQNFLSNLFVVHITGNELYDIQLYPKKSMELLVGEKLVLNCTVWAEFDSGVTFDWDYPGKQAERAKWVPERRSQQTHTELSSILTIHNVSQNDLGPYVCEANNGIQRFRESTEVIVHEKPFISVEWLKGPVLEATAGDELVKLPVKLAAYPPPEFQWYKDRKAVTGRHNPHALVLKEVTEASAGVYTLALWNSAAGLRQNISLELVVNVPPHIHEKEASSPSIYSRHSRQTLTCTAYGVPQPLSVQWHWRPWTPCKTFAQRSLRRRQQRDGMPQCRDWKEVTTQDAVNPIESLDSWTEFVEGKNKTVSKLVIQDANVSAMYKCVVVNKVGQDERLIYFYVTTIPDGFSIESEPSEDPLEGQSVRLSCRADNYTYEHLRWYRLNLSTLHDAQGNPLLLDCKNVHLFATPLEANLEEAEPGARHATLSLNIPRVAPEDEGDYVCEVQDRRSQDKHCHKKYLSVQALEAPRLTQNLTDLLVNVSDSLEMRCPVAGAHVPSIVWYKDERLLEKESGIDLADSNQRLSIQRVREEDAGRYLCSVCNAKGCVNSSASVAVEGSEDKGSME
In words: SPR. For orientation: Surface plasmon resonance follows binding to a sensor surface in real time, without labels.

Assay [5] has as its system recombinant VEGFR-3-Fc. The class given is binding, mouse. Particulars: pull-down. The method in brief:
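GST-fused endostatin-containing fragments were incubated with recombinant VEGFR-3-Fc and a range of VEGF-C concentrations. Receptor–ligand complexes were recovered by pull-down and probed by western blot with anti-VEGFR-3 antibody.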

The target in assay [6] is VEGFR3-AP (a VEGFR-3 fusion protein). As to conditions: fully processed VEGF-C binding to VEGFR3-AP; cited from earlier work.
Assay [7] deals with Primary human lung lymphatic endothelial cells (h-LECs). In words: Scratch wound cell migration assay, h-LECs. It counts as cell-based. Particulars: 100 ng/mL VEGF-C stimulation, 24 h. In short, it runs like this: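 Confluent h-LECs held serum-free for 24 h, rinsed with DMEM, and scratched with a pipette tip. Washed with PBS, then kept 24 h in experimental medium with 100 ng/mL VEGF-C ± test peptide. Fixed in 4% paraformaldehyde; cells migrating past the scratch counted in ≥3 fields per well, three wells per condition.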

Like-named read-outs stand apart in the source and are kept apart here.

Turning to endostatin, the “Binding to VEGF or bFGF” value in assay [1] is “does not bind to VEGF or basic fibroblast growth factor (bFGF)”. In addition, in assay [2] (10-min preincubation of endostatin with VEGFR-2-Fc), the “Block of interaction of VEGF-A and VEGFR-2-Fc” value was “blocks the interaction of VEGF-A and VEGFR-2-Fc in a dose-dependent manner”. Besides, the “Dissociation rate of VEGFR-2-Fc from VEGF and its receptor complex” value in assay [2] (endostatin 10 μg/mL) is “does not affect the dissociation rate”.
The Kd is the constant that tells how readily two partners part at equilibrium. For VEGF-C (from UniProt P49767), the Kd in assay [3] was 1 nM.
In general, koff refers to the first-order rate constant of dissociation. What is called kon is the second-order rate constant of association. In the case of LEQKAASCHNSYIVLCIENSFMTSFSK [murine endostatin peptide (mEP)], in assay [4], the koff turned out to be 0.672 s⁻¹ and the kon was determined as 1.41e+07 M⁻¹ s⁻¹.

B1: GST-endostatin-containing fragments: GST-endostatin-containing fragments (protein)
chain: HTHQDFQPVLHLVALNTPLSGGMRGIRGADFQCFQQARAVGLSGTFRAFLSSRLQDLYSIVRRADRGSVPIVNLKDEVLSPSWDSLFSGSQGQLQPGARIFSFDGRDVLRHPAWPQKSVWHGSDPSGRRLMESYCETWRTETTGATGQASSLLSGRLLEQKAASCHNSYIVLCIENSFMTSFSK
modifications: left off: GST, end not stated, kept
For B1, the “Binding of GST-endostatin-containing fragment to VEGFR-3-Fc” value in assay [5] (western blot with anti-VEGFR-3 antibody, absence of VEGF-C and low concentration of VEGF-C (lanes 1 and 2)) is given as “able to bind VEGFR-3-Fc”; in assay [5] (western blot, VEGF-C at a higher concentration (lane 3)), “diminished”.

B2: VEGF-C: vascular endothelial growth factor C, recombinant; literature KD for fully processed VEGF-C (protein)
chain: FESGLDLSDAEPDAGEATAYASKDLEEQLRSVSSVDELMTVLYPEYWKMYKCQLRKGGWQHNREQANLNSRTEETIKFAAAHYNTEILKSIDNEWRKTQCMPREVCIDVGKEFGVATNTFFKPPCVSVYRCGGCCNSEGLQCMNTSTSYLSKTLFEITVPLSQGPKPVTISFANHTSCRCMSKLDVYRQVHSIIRR
On to B2, for which, in assay [6], the dissociation constant (Kd) was 1 nM. Further, the “Repopulation of the scratch surface” value in assay [7] was “approximately 50%”.

These data come from paper PMC3646568 (Protein and peptide letters, 2012).
